Experimental data published in ChEMBL document CHEMBL1139795, “Capped diaminopropionamide-glycine dipeptides are inhibitors of CC chemokine receptor 2 (CCR2)” (Bioorg Med Chem Lett, 2007).
pIC50: −log10 of the molar value.

Legend:
[1] = biological target: C-C chemokine receptor type 2 (Homo sapiens, UniProt P41597); assay: Displacement of [125]MCP1 from CCR2 in human PBMCs
In short: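 Competition binding with 0.3 nM [125I]MCP-1 on human peripheral blood mononuclear cells at 23 °C. IC50 given as mean ± SD (n = 2) or mean ± SEM (n > 2). Single determinations are listed with n = 1.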

[2] = biological target: T1, C-C chemokine receptor type 1 (Homo sapiens) (UniProt P32246); assay: Inhibition of CCR1 at 10 uM
T1 sequence (whole entry): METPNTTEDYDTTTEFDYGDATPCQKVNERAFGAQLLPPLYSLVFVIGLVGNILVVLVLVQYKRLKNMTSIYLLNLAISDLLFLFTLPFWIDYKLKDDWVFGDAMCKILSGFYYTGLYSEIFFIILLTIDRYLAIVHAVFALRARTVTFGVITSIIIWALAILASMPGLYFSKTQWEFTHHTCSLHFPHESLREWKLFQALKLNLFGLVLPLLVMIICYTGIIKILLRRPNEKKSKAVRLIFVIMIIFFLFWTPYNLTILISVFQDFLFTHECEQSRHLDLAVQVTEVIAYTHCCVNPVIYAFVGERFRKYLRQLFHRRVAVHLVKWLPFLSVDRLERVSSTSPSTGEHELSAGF

Chain of C-C chemokine receptor type 2 (P41597 whole entry): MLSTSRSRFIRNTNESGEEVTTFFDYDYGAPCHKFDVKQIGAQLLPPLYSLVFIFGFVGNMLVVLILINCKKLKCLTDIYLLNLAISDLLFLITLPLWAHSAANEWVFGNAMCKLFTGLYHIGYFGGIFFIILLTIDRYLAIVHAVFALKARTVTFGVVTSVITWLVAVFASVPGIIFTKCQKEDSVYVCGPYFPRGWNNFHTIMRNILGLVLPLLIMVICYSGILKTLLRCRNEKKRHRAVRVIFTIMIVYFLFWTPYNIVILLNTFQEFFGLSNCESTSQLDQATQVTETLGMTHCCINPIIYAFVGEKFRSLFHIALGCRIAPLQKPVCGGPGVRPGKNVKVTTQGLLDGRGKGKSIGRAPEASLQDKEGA

| SMILES | pIC50 [1] | inhibition [2] [%] |
| --- | --- | --- |
| CCc1ccc(CNC[C@H](NC(=O)CNC(=O)c2cccc(C(F)(F)F)c2)C(=O)NC(C)(C)C)c(C)c1 | 7.44 | < 30 |
| COC(=O)[C@H](CNCc1ccc(C)cc1C)NC(=O)CNC(=O)c1cccc(C(F)(F)F)c1 | 5.82 | < 30 |
| Cc1ccc(CNC[C@H](NC(=O)CNC(=O)c2cc(OC(F)(F)F)ccc2N)C(=O)NC(C)(C)C)c(C)c1 | 7.55 | < 30 |
| CCOC(=O)Nc1cc(C(=O)NCC(=O)N[C@@H](CNCc2ccc(C)cc2C)C(=O)NC(C)(C)C)cc(C(F)(F)F)c1 | 6.51 | < 30 |
| Cc1ccc(CN2CC[C@@H](NC(=O)CNC(=O)c3cccc(C(F)(F)F)c3)C2)c(C)c1 | 7.77 | < 30 |
| COc1cc(C)c(CNC[C@H](NC(=O)CNC(=O)c2cccc(C(F)(F)F)c2)C(=O)NC(C)(C)C)cc1C | 5.89 | < 30 |
| Cc1ccc(CNC[C@H](NC(=O)CNC(=O)c2cccc(C(F)(F)F)c2)C(=O)N(C)C)c(C)c1 | 6.60 | < 30 |
| Cc1ccc(CNC[C@H](NC(=O)CNC(=O)c2cc(C(F)(F)F)ccc2NCC(C)C)C(=O)NC(C)(C)C)c(C)c1 | 7.64 | < 30 |
| Cc1ccc(CNC[C@H](NC(=O)CNC(=O)c2cccc(C(F)(F)F)c2)C(=O)NC2CCCCC2)c(C)c1 | 6.82 | < 30 |
| CCc1ccc(CNC[C@H](NC(=O)CNC(=O)c2cccc(C(F)(F)F)c2)C(=O)NC(C)(C)C)cc1 | 6.28 | < 30 |
| CC(C)(C)NC(=O)[C@H](CNCc1ccc(S(C)(=O)=O)cc1)NC(=O)CNC(=O)c1cccc(C(F)(F)F)c1 | 5.14 | < 30 |
| CCNC(=O)C(C)(CNCc1ccc(C)cc1C)NC(=O)CNC(=O)c1cc(C(F)(F)F)ccc1N (racemic) | 5.06 | < 30 |
| CCNC(=O)[C@@H](CNC(=O)CNC(=O)c1cccc(C(F)(F)F)c1)NCc1ccc(C)cc1C | 4.66 | < 30 |
| CC(C)(C)NC(=O)[C@H](CNCc1ccc(Br)cc1)NC(=O)CNC(=O)c1cccc(C(F)(F)F)c1 | 5.77 | < 30 |
| Cc1ccccc1CNC[C@H](NC(=O)CNC(=O)c1cccc(C(F)(F)F)c1)C(=O)NC(C)(C)C | 6.40 | < 30 |
| Cc1ccc(CNCC[C@H](NC(=O)CNC(=O)c2cccc(C(F)(F)F)c2)C(N)=O)c(C)c1 | 5.52 | < 30 |
| Cc1cc(Br)ccc1CNC[C@H](NC(=O)CNC(=O)c1cccc(C(F)(F)F)c1)C(=O)NC(C)(C)C | 6.80 | < 30 |
| COc1ccc(CNC[C@H](NC(=O)CNC(=O)c2cccc(C(F)(F)F)c2)C(=O)NC(C)(C)C)c(C)c1 | 7.33 | < 30 |
| Cc1ccc(CNC[C@H](CO)NC(=O)CNC(=O)c2cccc(C(F)(F)F)c2)c(C)c1 | 5.66 | < 30 |
| Cc1ccc(CNC[C@H](NC(=O)CNC(=O)c2cccc(C(F)(F)F)c2)C(=O)NC(C)(C)C)cc1 | 6.12 | < 30 |
| Cc1ccc(CNC[C@H](NC(=O)CNC(=O)c2cc(NCc3ccccc3)cc(C(F)(F)F)c2)C(=O)NC(C)(C)C)c(C)c1 | 6.96 | < 30 |
| Cc1ccc(CNC[C@H](NC(=O)CNC(=O)c2cccc(C(F)(F)C(F)(F)F)c2)C(=O)NC(C)(C)C)c(C)c1 | 7.19 | < 30 |
| Cc1ccc(CNC[C@@H](C)NC(=O)CNC(=O)c2cccc(C(F)(F)F)c2)c(C)c1 | – | < 30 |
| Cc1ccc(CNC[C@H](NC(=O)CNC(=O)c2cccc(OC(F)(F)F)c2)C(=O)NC(C)(C)C)c(C)c1 | 6.72 | < 30 |

| SMILES | pIC50 [1] | inhibition [2] [%] |
| --- | --- | --- |
| CCc1ccccc1CNC[C@H](NC(=O)CNC(=O)c1cccc(C(F)(F)F)c1)C(=O)NC(C)(C)C | 6.42 | < 30 |
| Cc1ccc(CNC[C@H](NC(=O)CNC(=O)c2cccc(C(F)(F)F)c2)C(=O)N2CCOCC2)c(C)c1 | 6.31 | < 30 |
| Cc1ccc(CNC[C@H](NC(=O)CNC(=O)c2cccc(C(F)F)c2)C(=O)NC(C)(C)C)c(C)c1 | 6.40 | < 30 |
| Cc1ccc(CNC[C@@H](CO)NC(=O)CNC(=O)c2cccc(C(F)(F)F)c2)c(C)c1 | 6.49 | < 30 |
| Cc1ccc(CNCC[C@H](NC(=O)CNC(=O)c2cccc(C(F)(F)F)c2)C(=O)NC(C)(C)C)c(C)c1 | 6.11 | < 30 |
| Cc1cc(C#N)ccc1CNC[C@H](NC(=O)CNC(=O)c1cccc(C(F)(F)F)c1)C(=O)NC(C)(C)C | 6.05 | < 30 |
| Cc1ccc(CNC[C@H](NC(=O)CNC(=O)c2cccc(C(F)(F)F)c2)C(=O)NCc2ccccc2)c(C)c1 | 5.15 | < 30 |
| Cc1ccc(CNC[C@H](NC(=O)CNC(=O)c2cccc(C(F)(F)F)c2)C(=O)NC(C)(C)C)cc1N | 6.92 | < 30 |
| Cc1ccc(CNC[C@H](NC(=O)CNC(=O)c2cccc(C(F)(F)F)c2)C(=O)NCC2CC2)c(C)c1 | 7.22 | < 30 |
| CCC(C)(C)NC(=O)[C@H](CNCc1ccc(C)cc1C)NC(=O)CNC(=O)c1cccc(C(F)(F)F)c1 | 6.92 | < 30 |
| COc1ccc(CNC[C@H](NC(=O)CNC(=O)c2cccc(C(F)(F)F)c2)C(=O)NC(C)(C)C)cc1 | 5.96 | < 30 |
| Cc1ccc(CNC[C@H](NC(=O)CNC(=O)c2cccc(C(F)(F)F)c2)C(=O)O)c(C)c1 | 5.26 | < 30 |
| CN(C)c1ccc(CNC[C@H](NC(=O)CNC(=O)c2cccc(C(F)(F)F)c2)C(=O)NC(C)(C)C)cc1 | 6.37 | < 30 |
| Cc1ccc(CNC[C@H](NC(=O)CNC(=O)c2cccc(SC(F)(F)F)c2)C(=O)NC(C)(C)C)c(C)c1 | 6.82 | < 30 |
| CCCCc1ccc(CNC[C@H](NC(=O)CNC(=O)c2cccc(C(F)(F)F)c2)C(=O)NC(C)(C)C)cc1 | 5.25 | < 30 |
| Cc1ccc(CNC[C@H](NC(=O)CNC(=O)c2cccc(C(F)(F)F)c2)C(=O)NC(C)C)c(C)c1 | 6.77 | < 30 |
| Cc1ccc(CNC[C@H](NC(=O)CNC(=O)c2cccc(C(F)(F)F)c2)C(=O)NC2CC2)c(C)c1 | 7.06 | < 30 |
| Cc1ccc(CNC[C@H](NC(=O)CNC(=O)c2cccc(C(F)(F)F)c2)C(=O)NC2CCCC2)c(C)c1 | 7.00 | < 30 |
| Cc1ccc(CNC[C@H](NC(=O)CNC(=O)c2cccc(C(F)(F)F)c2)C(=O)N2CCCC2)c(C)c1 | 6.59 | < 30 |
| Cc1ccc(CNC[C@@H](NC(=O)CNC(=O)c2cccc(C(F)(F)F)c2)C(N)=O)c(C)c1 | 6.20 | < 30 |
| Cc1ccc(CNC[C@H](NC(=O)CNC(=O)c2cccc(C(F)(F)F)c2)C(=O)NC2(C)CC2)c(C)c1 | 7.00 | < 30 |
| CON(C)C(=O)[C@H](CNCc1ccc(C)cc1C)NC(=O)CNC(=O)c1cccc(C(F)(F)F)c1 | 6.96 | < 30 |
| Cc1ccc(CNC[C@H](NC(=O)CNC(=O)c2cc(C(F)(F)F)ccc2NC(=O)C2CCCCC2)C(=O)NC(C)(C)C)c(C)c1 | 7.05 | < 30 |
| Cc1ccc(CNC[C@H](NC(=O)CNC(=O)c2cccc(C(F)(F)F)c2)C(C)C)c(C)c1 | – | < 30 |
